# PAFAH1B2 FP inh: PAFAH1B2 enzyme inhibitors, primary screen, biochemical, fluorescence polarization, human | Platelet-activating factor acetylhydrolase IB subunit alpha2 (Homo sapiens), P68402 | recombinant PAFAH1B2, FP-rhodamine activity probe | inhibition, % at 3.39 µM | hit rate 1.2% among 340,000;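 active = inhibition above the mean of all tested compounds plus 3 SD, cut at about 24% in these data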
# Target sequence (P68402 whole entry, looked up): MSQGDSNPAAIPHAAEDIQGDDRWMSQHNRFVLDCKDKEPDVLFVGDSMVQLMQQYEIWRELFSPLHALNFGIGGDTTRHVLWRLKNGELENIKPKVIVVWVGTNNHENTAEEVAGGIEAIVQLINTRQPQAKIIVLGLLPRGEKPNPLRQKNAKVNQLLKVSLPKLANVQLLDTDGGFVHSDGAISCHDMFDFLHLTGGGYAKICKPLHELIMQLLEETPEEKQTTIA
# pPAFAH FP inh: pPAFAH enzyme inhibitors, primary screen, biochemical, fluorescence polarization, human; Platelet-activating factor acetylhydrolase (Homo sapiens), Q13093; recombinant pPAFAH, FP-rhodamine probe fluorescence polarization; inhibition, % at 3.39 µM; hit rate 1.5% among 330,000; AID 463082, 2010;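 active = inhibition above the mean inhibition across the screen plus 3 SD, cut at about 25% in these data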;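 note: inhibitors block binding of the rhodamine activity-based probe so polarization drops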
# Apaf-1 inh: inhibitors of human Apaf-1 apoptosome, primary screen, biochemical, DEVD-Rh110 fluorescence, uHTS; Apoptotic protease-activating factor 1 (Homo sapiens), O14727; reconstituted apoptosome caspase-3 activity; inhibition, % at 20 µM; hit rate 0.71% among 330,000; AID 489030, 2010; active = inhibition of at least 40% at 20 µM
#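 Material: biochemical Apaf-1 apoptosome reconstitution. Medium: Hepes buffer, pH 7.5. Also added: cytochrome c activation, bis-DEVD rhodamine 110 substrate. Timing: 30 min compound preincubation, 50 min activation, room temperature. Measured by: rhodamine 110 fluorescence at Ex 480/Em 540 nm.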
# PAFAH2 FP inh: PAFAH2 enzyme inhibitors, primary screen, biochemical, fluorescence polarization, human; recombinant PAFAH2, FP-rhodamine activity probe; AID 492956, 2010; hit rate 0.99% among 340,000; inhibition, % at 3.39 µM; Platelet-activating factor acetylhydrolase 2, cytoplasmic (Homo sapiens), Q99487;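 active = inhibition above the mean over all tested compounds plus 3 SD, cut at about 30% in these data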;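 note: inhibitors block probe labeling of enzyme so polarization drops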
# PAFAH1B3 inh: PAFAH1B3 enzyme inhibitors, primary screen, biochemical, fluorescence polarization, human; recombinant PAFAH1B3, FP-rhodamine probe; Platelet-activating factor acetylhydrolase IB subunit alpha1 (Homo sapiens), Q15102; AID 492972, 2010; hit rate 0.28% among 340,000; inhibition, % at 3.39 µM;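 active = inhibition above the screen-wide average of all tested compounds plus 3 SD, cut at about 25% in these data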
# Target sequence (Q15102 whole entry, looked up): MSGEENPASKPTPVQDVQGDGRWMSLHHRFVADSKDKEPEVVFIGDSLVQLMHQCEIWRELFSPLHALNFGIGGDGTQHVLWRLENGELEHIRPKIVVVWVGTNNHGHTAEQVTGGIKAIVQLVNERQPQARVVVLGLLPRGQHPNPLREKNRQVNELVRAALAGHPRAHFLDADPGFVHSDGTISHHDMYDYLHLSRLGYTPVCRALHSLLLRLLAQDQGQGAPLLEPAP
# Apaf-1 inh conf2: Apaf-1 inhibitors, single-dose retest, confirmation, biochemical, fluorescence, DEVD-Rh110, 20 µM. reconstituted apoptosome, caspase-3 DEVD-Rh110 fluorescence. inhibition, % at 20 µM. AID 504614, 2011. shares compounds with Apaf-1 inh. hit rate 25% among 1,800;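 active = mean inhibition of at least 40% at 20 µM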
# Rh110 interf inh: Rh110 fluorescence interference by putative Apaf-1 inhibitors, confirmation, artefact control for Apaf-1 inhibitor project, biochemical, 20 µM. shares compounds with Apaf-1 inh. quenched caspase reaction. activation (fluorescence interference), % at 20 µM. 1,800 tested, under 10 active;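 active = signal rise of 40% or more at 20 µM, treated as a fluorescence artifact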
# Apaf1 inh interf: fluorescence interference of Apaf-1 inhibitor hits, dose response, artefact control for Apaf-1 inhibitor project. shares compounds with Apaf-1 inh. fluorescence interference counterscreen, Apaf-1 assay format. IC50, µM. 460 tested, under 10 active; call rule not given here
# A number is an active result; - = inactive; . = no result shown. The list is not random: actives were taken first. Their share in the collection is about 3.1%.
SMILES,PAFAH1B2 FP inh,pPAFAH FP inh,Apaf-1 inh,PAFAH2 FP inh,PAFAH1B3 inh,Apaf-1 inh conf2,Rh110 interf inh,others
Cc1ccc(C(=O)C2CCN(C(=S)NCCCOC(C)C)CC2)cc1,-,-,-,-,-,.,.,
O=C(C1CCCN(S(=O)(=O)c2cnc[nH]2)C1)N1CCN(Cc2ccccc2)CC1 (stereo not drawn),-,-,40,-,-,-,43,
CN1CCN(c2nc(-c3ccc(C(C)(C)C)cc3)nc3ccccc23)CC1,-,-,43,-,-,-,-,
Cc1ccc(C(=O)CSc2nn3c(=O)c(C(C)(C)C)nnc3s2)cc1,-,-,-,-,-,.,.,
COc1ccc(C(CNC(=O)c2cc3c(s2)CCC(C)C3)N2CCCC2)cc1 (stereo not drawn),-,-,61,-,-,-,-,
CCN(CC)c1ccc(S(=O)(=O)N2CCCCC2)cc1NC(=O)C1CSC2(C)CCC(=O)N12 (stereo not drawn),-,-,51,-,-,-,-,
COc1ccc(S(=O)(=O)NCC(=O)O)cc1C(=O)NC1CCCCC1,-,-,-,-,-,.,.,
Cc1ccccc1Nc1nc(N)nc(CN(C)Cc2ccccc2Cl)n1,-,-,-,-,-,.,.,
CCOC(=O)N1CCN(C(=O)c2ccccc2NC(=O)c2ccc(F)cc2)CC1,-,-,-,-,-,.,.,
CCCN(CC(=O)Nc1ccccc1OC)C(=O)C1=COCCO1,-,-,-,-,-,.,.,
COc1ccccc1N(CC(=O)N/N=C(\C)c1ccc(F)cc1)S(=O)(=O)c1ccccc1,-,-,-,-,-,.,.,
CCCCc1c(C)nn(-c2nnc3c4ccccc4n(CC)c3n2)c1C,-,-,47,-,-,-,-,
CC(C)C[C@H](NC(=O)c1nc[nH]c1C(=O)N[C@@H](CCCCN)C(=O)OC(C)(C)C)C(=O)OC(C)(C)C,-,-,43,-,-,-,-,
O=C(NCCN1C(=O)S/C(=C/c2cccnc2)C1=O)c1ccc(S(=O)(=O)N2CCCC2)cc1,-,.,.,-,-,.,.,
O=C(O)c1cccc(NC2=C(N3CCOCC3)C(=O)c3ccccc3C2=O)c1,-,-,84,-,-,81,-,Apaf1 inh interf=-
O=C1CCN2C=Nc3cccc4ccc1c2c34,-,-,43,-,-,-,-,
CC(C)(C)C1CCC(CN2C(Nc3ccccc3)=NC[C@@H]2Cc2ccccc2)CC1 (stereo partly drawn),-,-,75,-,-,-,-,
CCOC(=O)C1=C(COC(=O)COc2ccc(C(=O)CC)cc2)NC(=O)NC1C (stereo not drawn),-,-,-,-,-,.,.,
O=C(NCCc1ccc(O)cc1)c1ccc(Cl)cc1,-,-,-,-,-,.,.,
COC(=O)CCC(=O)OC1(C)C(=O)C2=CN(CC3CC3)C(c3ccc(OC)cc3)=CC2=C(Br)C1=O (stereo not drawn),-,-,66,-,-,64,-,Apaf1 inh interf=-
COC(=O)CCC(=O)OC1(C)C(=O)C2=CN(C3CC3)C(c3ccc(OC)cc3)=CC2=C(Br)C1=O (stereo not drawn),-,-,61,-,-,56,-,Apaf1 inh interf=-
CC1(c2ccc(Cl)cc2Cl)NC(=O)N(CC(=O)Nc2ccc3[nH]c(=O)[nH]c3c2)C1=O (stereo not drawn),-,-,-,-,-,.,.,
COc1ccc(/C=C2/C(=O)N(c3ccccc3)N=C2C)cc1OC,-,.,96,-,-,-,-,
Cn1c(=O)c2[nH]c(=O)cnc2n(C)c1=S,-,-,56,-,-,-,-,
Cc1ccc(C)c(NC(=O)CN(C)C(=O)c2cccc(S(=O)(=O)N3CCN(Cc4ccccc4)CC3)c2)c1,-,-,41,-,-,-,-,
SMILES,PAFAH1B2 FP inh,pPAFAH FP inh,Apaf-1 inh,PAFAH2 FP inh,PAFAH1B3 inh,Apaf-1 inh conf2,Rh110 interf inh,others
S=c1[nH]c2ncccc2o1,-,-,-,-,-,.,.,
CCc1ccc(N2C(=O)C(Cl)=C(Nc3ccc(C(=O)N4CCCC4)cc3)C2=O)cc1,-,-,41,-,-,-,-,
CN(C)CCNC(=O)C(=O)NCC1OCCN1S(=O)(=O)c1cc(F)ccc1F (stereo not drawn),-,-,47,-,-,-,-,
CC1=NN(c2ccccc2)C(=O)/C1=C/c1cccc(C)c1,-,-,96,-,-,-,-,
O=C(c1ccc(Br)cc1)N1CCC2(CC1)NCCc1[nH]cnc12,-,-,-,-,-,.,.,
O=C(Cc1ccccc1Cl)NC1(O)C(=O)c2ccccc2C1=O,.,-,89,.,.,65,-,Apaf1 inh interf=-
COC(=O)C1(C)NC(c2ccc(O)cc2)C2C(=O)N(c3ccc(C)cc3)C(=O)C21 (stereo not drawn),-,-,-,-,-,.,.,
CN(CC(=O)NC(=O)NCc1ccccc1)CC(=O)Nc1ccc(Cl)c(Cl)c1,-,-,-,-,-,.,.,
Cc1cc(C)c2sc(N(CCCN(C)C)C(=O)c3ccc(S(=O)(=O)N(C)C4CCCCC4)cc3)nc2c1,-,-,40,-,-,-,-,
COc1cc2nc(Nc3ccc(C)c(Cl)c3)nc(N)c2cc1OC,-,-,45,-,-,-,-,
COCCN(C(=O)c1ccc(C#N)cc1)c1c(N)n(Cc2ccccc2)c(=O)[nH]c1=O,-,-,-,-,-,.,.,
Cc1ccc(C(=O)N/C(=C\c2ccc(-c3ccccc3[N+](=O)[O-])o2)C(=O)NCCN(C)C)cc1,-,-,53,-,-,-,-,
C/C(=N\Nc1ccc(F)cc1F)c1cccs1,.,-,-,.,.,.,.,
CC(=O)Nc1ccc(S(=O)(=O)n2nc(-c3ccc(C)cc3)nc2N)cc1,-,-,-,-,-,.,.,
CC(C)C[C@@H]1CN=C(N)N1C[C@@H]1CCCN1C[C@H](C)N1C[C@@H](Cc2ccccc2)N(CCc2ccc(Cl)c(Cl)c2)C1=N,-,-,63,-,-,-,-,
O=C1C(Cl)=C(NCCN2CCOCC2)C(=O)c2ccccc21,-,-,46,-,-,47,-,Apaf1 inh interf=-
CC[C@@H](C)[C@@H]1CN([C@@H](CN2CCC[C@H]2CN2C(N)=NC[C@@H]2Cc2ccccc2)C(C)C)C(=N)N1CCCC1CCCC1,-,-,63,-,-,-,-,
Cc1ccc(CN2CC(C(=O)N3CCN(S(=O)(=O)c4ccc(C)cc4C)CC3)CC2=O)cc1 (stereo not drawn),-,-,48,-,-,-,-,
CN1CCN(c2cc3c(c4c2[nH]c2ccccc24)C(=O)CC(C)(C)C3)CC1,-,-,50,-,-,-,-,
